Here are results for 14 compounds from ChEMBL document CHEMBL3785031, “Discovery of small-molecule nonpeptide antagonists of nociceptin/orphanin FQ receptor: The studies of design, synthesis, and structure-activity relationships for (4-arylpiperidine substituted-methyl)-[bicyclic (hetero)cycloalkanobenzene] derivatives” (Eur J Med Chem, 2016).

The target in data set [1] is T1, Nociceptin receptor (Homo sapiens, UniProt P41146). In words: Antagonist activity at human NOP receptor expressed in HEK293 cells assessed as inhibition of N/OFQ-induced [35S]GTPgammaS binding after 1.5 hrs by scintillation proximity assay. The format is functional, cell-based. Put shortly: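 Membranes from HEK-293 cells expressing hNOP receptor were incubated 1.5 h at 25 °C with 10 nM N/OFQ, 400 pM [35S]GTPγS, 5 μM GDP and WGA-SPA beads. Buffer was 20 mM HEPES, 100 mM NaCl, 5 mM MgCl2 and 1 mM EDTA, pH 7.4. Six compound concentrations from 0.1 nM to 10 μM were run in duplicate. Basal binding was measured without ligands; NSB with 10 μM unlabeled GTPγS. Read by scintillation counting; IC50 derived.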
T1 sequence (P41146 whole entry): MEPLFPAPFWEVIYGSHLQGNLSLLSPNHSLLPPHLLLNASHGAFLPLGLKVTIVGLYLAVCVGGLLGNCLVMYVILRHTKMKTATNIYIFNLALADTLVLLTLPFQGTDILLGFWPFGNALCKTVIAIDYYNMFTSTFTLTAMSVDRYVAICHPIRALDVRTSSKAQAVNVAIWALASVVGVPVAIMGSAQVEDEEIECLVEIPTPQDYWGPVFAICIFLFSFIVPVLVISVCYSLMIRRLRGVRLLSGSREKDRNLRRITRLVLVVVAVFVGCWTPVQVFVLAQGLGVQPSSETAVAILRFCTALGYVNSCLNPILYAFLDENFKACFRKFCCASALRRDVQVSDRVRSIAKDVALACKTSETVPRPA

In data set [2] the target is T1, Nociceptin receptor. As to the kind of experiment: Displacement of [3H]N/OFQ from human NOP receptor expressed in HEK293 cells after 45 mins by scintillation proximity assay. The format is cell-based. Put shortly:
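HEK-293 membranes bearing recombinant hNOP receptor (8.3 μg) were incubated at 25 °C for 45 min with 0.4 nM [3H]N/OFQ and WGA-SPA beads. Buffer was 50 mM HEPES, pH 7.4, with 10 mM MgCl2 and 1 mM EDTA. Six concentrations, 10⁻¹¹–10⁻⁵ M, were run in duplicate; NSB with 1 μM N/OFQ. IC50 by nonlinear regression; Ki = IC50/(1+[L]/KD), KD 0.135 nM.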

Data set [3] has as its target Mu-type opioid receptor (Homo sapiens, UniProt P35372). As to the kind of experiment: Displacement of [3H]DAMGO from human mu opioid receptor expressed in CHOK1 cells after 45 mins by scintillation proximity assay. The class given is cell-based, CHO-K1.
Data set [4] is described as follows: Half life in human liver microsomes at 1 uM by HPLC-MS/MS analysis. The class given is ADME. Put shortly:
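Substrate at 1.0 μM was incubated at 37 °C in pooled human liver microsomes (1.0 mg/mL protein) with 3.3 mM MgCl2, 0.1 M NaKHPO4 (pH 7.4) and an NADPH-regenerating system.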

Data set [5] concerns the target Voltage-gated inwardly rectifying potassium channel KCNH2 (Homo sapiens, UniProt Q12809). As to the kind of experiment: Displacement of [3H]dofetilide from human ERG channel expressed in HEK293 cells after 60 mins by liquid scintillation counting method. The class given is cell-based.
The subject of data set [6] is HEK293. As to the kind of experiment: Selectivity ratio of Ki for human mu opioid receptor expressed in CHOK1 cells to Ki for human NOP receptor expressed in HEK293 cells. The format is cell-based.
For data set [7], the target named is hERG (KCNH2) (Homo sapiens, UniProt Q12809). In words: Displacement of [3H]dofetilide from human ERG channel expressed in HEK293 cells at 1 uM after 60 mins by liquid scintillation counting method. The class given is cell-based. Conditions: HEK293 cells that express hERG, probe [3H]dofetilide.
hERG (KCNH2), sequence (Q12809 whole entry): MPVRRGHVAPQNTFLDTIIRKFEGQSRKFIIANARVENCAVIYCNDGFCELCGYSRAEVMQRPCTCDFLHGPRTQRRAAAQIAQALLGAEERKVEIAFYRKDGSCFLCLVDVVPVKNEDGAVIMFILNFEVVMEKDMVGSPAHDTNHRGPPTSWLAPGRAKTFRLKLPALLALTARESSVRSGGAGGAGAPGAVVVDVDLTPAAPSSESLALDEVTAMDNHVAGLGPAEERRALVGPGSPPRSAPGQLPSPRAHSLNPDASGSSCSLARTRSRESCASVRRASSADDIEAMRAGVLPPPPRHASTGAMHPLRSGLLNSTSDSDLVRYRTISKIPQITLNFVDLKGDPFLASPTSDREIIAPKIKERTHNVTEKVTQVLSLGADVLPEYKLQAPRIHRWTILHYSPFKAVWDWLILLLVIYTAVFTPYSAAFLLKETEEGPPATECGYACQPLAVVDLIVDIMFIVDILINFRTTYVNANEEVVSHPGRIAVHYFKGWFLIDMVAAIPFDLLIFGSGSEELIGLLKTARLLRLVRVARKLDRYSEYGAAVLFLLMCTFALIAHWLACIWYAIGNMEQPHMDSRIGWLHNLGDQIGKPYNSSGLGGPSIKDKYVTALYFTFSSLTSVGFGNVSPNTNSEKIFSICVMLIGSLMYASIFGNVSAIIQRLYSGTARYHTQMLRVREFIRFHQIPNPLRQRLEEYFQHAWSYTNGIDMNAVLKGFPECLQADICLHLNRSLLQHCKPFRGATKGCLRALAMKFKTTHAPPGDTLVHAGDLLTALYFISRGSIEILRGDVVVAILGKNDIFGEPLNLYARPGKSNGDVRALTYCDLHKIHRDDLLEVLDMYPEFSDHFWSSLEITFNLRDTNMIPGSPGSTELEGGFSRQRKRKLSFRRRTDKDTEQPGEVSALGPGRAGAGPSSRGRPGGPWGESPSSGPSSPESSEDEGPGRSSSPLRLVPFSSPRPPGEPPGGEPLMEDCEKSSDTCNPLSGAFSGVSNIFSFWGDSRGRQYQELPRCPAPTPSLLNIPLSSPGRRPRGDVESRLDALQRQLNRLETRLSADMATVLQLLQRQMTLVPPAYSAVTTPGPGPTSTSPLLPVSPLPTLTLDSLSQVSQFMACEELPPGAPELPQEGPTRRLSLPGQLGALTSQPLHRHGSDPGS

Mu-type opioid receptor, sequence (P35372 whole entry): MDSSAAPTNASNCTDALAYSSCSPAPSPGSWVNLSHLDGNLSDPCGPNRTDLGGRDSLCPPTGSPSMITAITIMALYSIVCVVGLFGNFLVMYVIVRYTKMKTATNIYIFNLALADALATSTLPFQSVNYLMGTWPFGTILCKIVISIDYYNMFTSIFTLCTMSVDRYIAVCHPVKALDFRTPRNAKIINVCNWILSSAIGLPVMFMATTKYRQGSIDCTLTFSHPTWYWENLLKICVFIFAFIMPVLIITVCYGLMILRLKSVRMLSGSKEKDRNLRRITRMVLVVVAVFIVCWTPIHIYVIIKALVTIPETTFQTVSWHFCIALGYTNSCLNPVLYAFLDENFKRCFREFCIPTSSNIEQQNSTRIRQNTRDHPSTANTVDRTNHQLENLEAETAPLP
Voltage-gated inwardly rectifying potassium channel KCNH2, sequence (Q12809 whole entry): as the sequence (Q12809 whole entry) above

Turning to `Oc1ccc(Br)c2c1CNC(CN1CCC3(CCc4ccccc43)CC1)C2` (stereo not drawn), in data set [1], the half-maximal inhibitory concentration (IC50) worked out at 35.1 nM. The values for the inhibition constant Ki in data set [2] and in data set [3] were 1.74 nM and 139 nM, respectively. In addition, the half-life at 1 µM in data set [4] is 9.6 min.

In the case of `CN1C(=O)c2ccccc2CC1CN1CCC2(CCc3ccccc32)CC1` (stereo not drawn), the Ki was greater than 250 nM in data set [2] and 231 nM in data set [3]. The compound further gave a concentration for half-maximal inhibition (IC50) in data set [5] of 6960 nM. In addition, the Ratio Ki in data set [6] was less than 0.924.

As to `Oc1ccc(Cl)c2c1CNC(CN1CCC3(CCc4ccccc43)CC1)C2` (stereo not drawn), the IC50 in data set [1] is 21.3 nM. The Ki in data set [2] turned out to be 2.2 nM; in data set [3], 68.8 nM. Further, the half-life at 1 µM in data set [4] turned out to be 15.3 min.

In the case of `Cc1cc(F)ccc1C1CCN(CC2Cc3ccccc3CN2)CC1` (stereo not drawn), the half-maximal inhibitory concentration (IC50) in data set [1] was determined as 58.8 nM; in data set [5], 200 nM. Besides, the values for the Ki in data set [2] and in data set [3] were 3.56 nM and 342 nM, respectively. In addition, the Ratio Ki in data set [6] is 96.1. Moreover, the half-life at 1 µM in data set [4] amounted to 6.9 min.

On to `Oc1ccc2c(c1)CC(CN1CCC3(CCc4ccccc43)CC1)NC2` (stereo not drawn), for which the half-inhibitory concentration (IC50) in data set [1] stood at 227 nM. Further, the results for the Ki in data set [2] and in data set [3] were 10.2 nM and 392 nM, respectively. In addition, in data set [4], the half-life at 1 µM was 18 min.

For `c1ccc2c(c1)CCC(CN1CCC3(CCc4ccccc43)CC1)C2` (stereo not drawn), in data set [1], the half-maximal inhibitory concentration (IC50) was found to be 683 nM. Further, the Ki in data set [2] is 5.55 nM; in data set [3], 289 nM. The Ratio Ki in data set [6] came to 52.1. The same compound yielded an inhibition at 1 h, 1 µM in data set [7] of 71%.

Take `CC(=O)N1Cc2ccccc2CC1CN1CCC2(CCc3ccccc32)CC1` (stereo not drawn): the inhibition constant Ki in data set [2] came out at 29.8 nM; in data set [3], 74.4 nM. In data set [5], the IC50 was 500 nM. For the same compound, the Ratio Ki in data set [6] came to 2.5.

`CN1Cc2ccccc2CC1CN1CCC2(CCc3ccccc32)CC1` (stereo not drawn): the inhibition constant Ki worked out at 18.9 nM in data set [2] and 58.2 nM in data set [3]. The Ratio Ki in data set [6] was determined as 3.08.

As to `O=C(C1Cc2ccccc2CN1)N1CCC2(CCc3ccccc32)CC1` (stereo not drawn), the Ki in data set [2] was greater than 250 nM; in data set [3], greater than 450 nM.

For the compound `c1ccc2c(c1)CC(CN1CCC3(CCc4ccccc43)CC1)CO2` (stereo not drawn), the figures for the IC50 in data set [1] and in data set [5] were 122 nM and 1500 nM, respectively. For the same compound, the Ki in data set [2] worked out at 5.65 nM; in data set [3], 49.1 nM. In data set [6], the Ratio Ki came out at 8.69. The compound also came in with a half-life at 1 µM in data set [4] of 3.1 min.

Take `c1ccc2c(c1)CNC(CN1CCC3(CCc4ccccc43)CC1)C2` (stereo not drawn): the results for the IC50 in data set [1] and in data set [5] were 248 nM and greater than 1500 nM, respectively. Also, the Ki in data set [2] is 8.5 nM; in data set [3] it was 225 nM. Moreover, the Ratio Ki in data set [6] worked out at 26.5. This compound also had a half-life at 1 µM in data set [4] of 6.6 min.

As for `NC(=O)N1Cc2ccccc2CC1CN1CCC2(CCc3ccccc32)CC1` (stereo not drawn), the Ki in data set [2] was 18.1 nM; in data set [3], 108 nM. The Ratio Ki in data set [6] was found to be 5.97.

For `Cc1cc(F)ccc1C1CCN(CC2Cc3c(Cl)ccc(O)c3CN2)CC1` (stereo not drawn), the figures for the IC50 in data set [1] and in data set [5] were 28.7 nM and 970 nM, respectively. Besides, the Ki in data set [2] was 3.03 nM; in data set [3], greater than 450 nM. The Ratio Ki in data set [6] is greater than 143. This compound yielded a half-life at 1 µM in data set [4] of 21.6 min.

With `Oc1cccc2c1CNC(CN1CCC3(CCc4ccccc43)CC1)C2` (stereo not drawn), the IC50 is 53.9 nM in data set [1] and 940 nM in data set [5]. For the same compound, the figures for the Ki in data set [2] and in data set [3] were 2.4 nM and 288 nM, respectively. The Ratio Ki in data set [6] is 120. Besides, the half-life at 1 µM in data set [4] stood at 12.2 min.
